Reference: ChEMBL document CHEMBL3271970, “Radiopharmaceuticals. 16. Halogenated dopamine analogs. Synthesis and radiolabeling of 6-iododopamine and tissue distribution studies in animals” (J Med Chem, 1976)

How the values were obtained:
[1] = Biodistribution in adrenal cortex of mongrel dog assessed per organ at 1.29 x 10^-6 mol, iv measured after 2 hrs; assay type: ADME, organism-based, Canis lupus familiaris; conditions: in vivo
In short: (§1)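 Radioiodinated ([123I] or [131I]) 6-iododopamine in water or saline, used within 30 min of preparation. Given iv at 1.29 × 10^-6 mol/dog; one dog per time point, killed at 2 or 24 h. Large organs counted as three samples and averaged; adrenals and thyroid taken intact and counted. Expressed as % dose/organ.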

[2] = system: Mus musculus; experiment: Biodistribution in thyroid gland of mouse assessed per organ at 8 to 11 x 10^-8 mol, iv measured after 240 mins; assay type: ADME, organism-based; conditions: in vivo, 4 h
In short: (§2)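 Tracer labelled with either 123I or 131I, in water or saline, used within 30 min of preparation. Mice dosed iv at 8-11 × 10^-8 mol/mouse and killed by ether overdose. Organs counted as % dose/organ ± SD, n = 3-10 mice per time point.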

[3] = system: Mus musculus; experiment: Biodistribution in adrenal gland of mouse assessed per organ at 8 to 11 x 10^-8 mol, iv measured after 15 mins; assay type: ADME, organism-based; conditions: in vivo, 0.25 h
In short: (§3)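 [131I]- or [123I]-6-iododopamine in water or saline, used within 30 min of preparation. Injected iv at 8-11 × 10^-8 mol/mouse. Mice killed by ether overdose at 5-240 min; 3-10 mice per time point. Tissue radioactivity expressed as % dose/organ ± SD.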

[4] = system: Mus musculus; experiment: Biodistribution in thyroid gland of mouse assessed per organ at 8 to 11 x 10^-8 mol, iv measured after 60 mins; assay type: ADME, organism-based; conditions: in vivo, 1 h; in short: as §2
[5] = Biodistribution in adrenal medulla of mongrel dog assessed per organ at 1.29 x 10^-6 mol, iv measured after 2 hrs; assay type: ADME, organism-based, Canis lupus familiaris; conditions: in vivo; in short: as §1
[6] = system: Liver; experiment: Biodistribution in liver of mouse assessed per organ at 8 to 11 x 10^-8 mol, iv measured after 120 mins; assay type: ADME, organism-based; conditions: in vivo, 2 h; in short: as §3
[7] = system: Mus musculus; experiment: Biodistribution in adrenal gland of mouse assessed per organ at 8 to 11 x 10^-8 mol, iv measured after 5 mins; assay type: ADME, organism-based; conditions: in vivo; in short: as §3
[8] = system: Mus musculus; experiment: Biodistribution in adrenal gland of mouse assessed per organ at 8 to 11 x 10^-8 mol, iv measured after 240 mins; assay type: ADME, organism-based; conditions: in vivo, 4 h; in short: as §3
[9] = system: Mus musculus; experiment: Biodistribution in thyroid gland of mouse assessed per organ at 8 to 11 x 10^-8 mol, iv measured after 15 mins; assay type: ADME, organism-based; conditions: in vivo, 0.25 h; in short: as §2
[10] = system: Kidney; experiment: Biodistribution in kidney of mouse assessed per organ at 8 to 11 x 10^-8 mol, iv measured after 5 mins; assay type: ADME, organism-based; conditions: in vivo; in short: as §3
[11] = system: Kidney; experiment: Biodistribution in kidney of mouse assessed per organ at 8 to 11 x 10^-8 mol, iv measured after 15 mins; assay type: ADME, organism-based; conditions: in vivo, 0.25 h; in short: as §3
[12] = system: Liver; experiment: Biodistribution in liver of mouse assessed per organ at 8 to 11 x 10^-8 mol, iv measured after 240 mins; assay type: ADME, organism-based; conditions: in vivo, 4 h; in short: as §3
[13] = Biodistribution in kidney of mongrel dog assessed per organ at 1.29 x 10^-6 mol, iv measured after 2 hrs; assay type: ADME, organism-based, Canis lupus familiaris; conditions: in vivo; in short: as §1
[14] = system: Liver; experiment: Biodistribution in liver of mouse assessed per organ at 8 to 11 x 10^-8 mol, iv measured after 5 mins; assay type: ADME, organism-based; conditions: in vivo; in short: as §3
[15] = Biodistribution in kidney of mongrel dog assessed per organ at 1.29 x 10^-6 mol, iv measured after 24 hrs; assay type: ADME, organism-based, Canis lupus familiaris; conditions: in vivo; in short: as §1
[16] = system: Liver; experiment: Biodistribution in liver of mouse assessed per organ at 8 to 11 x 10^-8 mol, iv measured after 30 mins; assay type: ADME, organism-based; conditions: in vivo, 0.5 h; in short: as §3
[17] = system: Mus musculus; experiment: Biodistribution in thyroid gland of mouse assessed per organ at 8 to 11 x 10^-8 mol, iv measured after 5 mins; assay type: ADME, organism-based; conditions: in vivo; in short: as §2
[18] = Biodistribution in adrenal medulla of mongrel dog assessed per organ at 1.29 x 10^-6 mol, iv measured after 24 hrs; assay type: ADME, organism-based, Canis lupus familiaris; conditions: in vivo; in short: as §1
[19] = system: Liver; experiment: Biodistribution in liver of mouse assessed per organ at 8 to 11 x 10^-8 mol, iv measured after 60 mins; assay type: ADME, organism-based; conditions: in vivo, 1 h; in short: as §3
[20] = system: Mus musculus; experiment: Biodistribution in adrenal gland of mouse assessed per organ at 8 to 11 x 10^-8 mol, iv measured after 60 mins; assay type: ADME, organism-based; conditions: in vivo, 1 h; in short: as §3
[21] = Biodistribution in adrenal cortex of mongrel dog assessed per organ at 1.29 x 10^-6 mol, iv measured after 24 hrs; assay type: ADME, organism-based, Canis lupus familiaris; conditions: in vivo; in short: as §1
[22] = system: Kidney; experiment: Biodistribution in kidney of mouse assessed per organ at 8 to 11 x 10^-8 mol, iv measured after 30 mins; assay type: ADME, organism-based; conditions: in vivo, 0.5 h; in short: as §3
[23] = system: Liver; experiment: Biodistribution in liver of mongrel dog assessed per organ at 1.29 x 10^-6 mol, iv measured after 24 hrs; assay type: ADME, organism-based, Canis lupus familiaris; conditions: in vivo; in short: as §1
[24] = system: Liver; experiment: Biodistribution in liver of mongrel dog assessed per organ at 1.29 x 10^-6 mol, iv measured after 2 hrs; assay type: ADME, organism-based, Canis lupus familiaris; conditions: in vivo; in short: as §1
[25] = Biodistribution in thyroid gland of mongrel dog assessed per organ at 1.29 x 10^-6 mol, iv measured after 24 hrs; assay type: ADME, organism-based, Canis lupus familiaris; conditions: in vivo
In short: (§4)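 Radioiodine-labelled tracer given at 1.29 × 10^-6 mol/dog. One dog per time point, killed at 2 or 24 h. Thyroids and other small organs were taken intact and counted. Large organs were sampled three times and averaged. Result given as % dose/organ.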

[26] = system: Kidney; experiment: Biodistribution in kidney of mouse assessed per organ at 8 to 11 x 10^-8 mol, iv measured after 120 mins; assay type: ADME, organism-based; conditions: in vivo, 2 h; in short: as §3
[27] = system: Mus musculus; experiment: Biodistribution in thyroid gland of mouse assessed per organ at 8 to 11 x 10^-8 mol, iv measured after 120 mins; assay type: ADME, organism-based; conditions: in vivo, 2 h; in short: as §2
[28] = system: Mus musculus; experiment: Biodistribution in adrenal gland of mouse assessed per organ at 8 to 11 x 10^-8 mol, iv measured after 120 mins; assay type: ADME, organism-based; conditions: in vivo, 2 h; in short: as §3
[29] = system: Mus musculus; experiment: Biodistribution in adrenal gland of mouse assessed per organ at 8 to 11 x 10^-8 mol, iv measured after 30 mins; assay type: ADME, organism-based; conditions: in vivo, 0.5 h; in short: as §3
[30] = system: Kidney; experiment: Biodistribution in kidney of mouse assessed per organ at 8 to 11 x 10^-8 mol, iv measured after 240 mins; assay type: ADME, organism-based; conditions: in vivo, 4 h; in short: as §3
[31] = system: Mus musculus; experiment: Biodistribution in thyroid gland of mouse assessed per organ at 8 to 11 x 10^-8 mol, iv measured after 30 mins; assay type: ADME, organism-based; conditions: in vivo, 0.5 h; in short: as §2
[32] = system: Kidney; experiment: Biodistribution in kidney of mouse assessed per organ at 8 to 11 x 10^-8 mol, iv measured after 60 mins; assay type: ADME, organism-based; conditions: in vivo, 1 h; in short: as §3
[33] = Biodistribution in thyroid gland of mongrel dog assessed per organ at 1.29 x 10^-6 mol, iv measured after 2 hrs; assay type: ADME, organism-based, Canis lupus familiaris; conditions: in vivo; in short: as §4
[34] = system: Liver; experiment: Biodistribution in liver of mouse assessed per organ at 8 to 11 x 10^-8 mol, iv measured after 15 mins; assay type: ADME, organism-based; conditions: in vivo, 0.25 h; in short: as §3

Br.NCCc1cc(O)c(O)cc1[123I]
Drug uptake [1]: 0.0092 %ID
Drug uptake [2]: 0.158 %ID
Drug uptake [3]: 0.015 %ID
Drug uptake [4]: 0.066 %ID
Drug uptake [5]: 0.0062 %ID
Drug uptake [6]: 0.84 %ID
Drug uptake [7]: 0.03 %ID
Drug uptake [8]: 0.012 %ID
Drug uptake [9]: 0.067 %ID
Drug uptake [10]: 8.03 %ID
Drug uptake [11]: 3.44 %ID
Drug uptake [12]: 0.94 %ID
Drug uptake [13]: 0.77 %ID
Drug uptake [14]: 7.1 %ID
Drug uptake [15]: 0.075 %ID
Drug uptake [16]: 2.4 %ID
Drug uptake [17]: 0.094 %ID
Drug uptake [18]: 0.0021 %ID
Drug uptake [19]: 1.04 %ID
Drug uptake [20]: 0.0087 %ID
Drug uptake [21]: 0.0104 %ID
Drug uptake [22]: 1.69 %ID
Drug uptake [23]: 0.48 %ID
Drug uptake [24]: 2.24 %ID
Drug uptake [25]: 0.48 %ID
Drug uptake [26]: 0.78 %ID
Drug uptake [27]: 0.176 %ID
Drug uptake [28]: 0.02 %ID
Drug uptake [29]: 0.014 %ID
Drug uptake [30]: 0.79 %ID
Drug uptake [31]: 0.084 %ID
Drug uptake [32]: 1 %ID
Drug uptake [33]: 0.026 %ID
Drug uptake [34]: 3.64 %ID
